# Assay outcomes (PubChem BioAssay)
# The list is not random: actives were taken first. Their share in the collection is about 1.3%.
# CHT PAM = human CHT allosteric activation; CHT-expressing cells, membrane potential dye, choline EC20; hits give high values; LV-AA mutant CHT in HEK293 cells; B-score at 10 µM; AID 488977; hit rate 0.49% among 310,000;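 active = initial fluorescence not abnormally high and integrated response B-score, plate-corrected, over 3 SD above library mean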
# proCasp7 act = counter-screen: procaspase-7 (human) activation; P55210; AID 463210; hit rate 0.093% among 330,000; recombinant procaspase-7, Ac-DEVD-pNA absorbance 405 nm; D23A/D198A/D206A triple mutant, cannot self-cleave; scale: DMSO 0, 5 µM enzyme 100; activation, % at 8.5 µM;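 active = percent activation above the screen-wide mean plus 3 SD, cut at about 25% in these data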
# Target sequence (P55210 whole entry D23A/D198A/D206A): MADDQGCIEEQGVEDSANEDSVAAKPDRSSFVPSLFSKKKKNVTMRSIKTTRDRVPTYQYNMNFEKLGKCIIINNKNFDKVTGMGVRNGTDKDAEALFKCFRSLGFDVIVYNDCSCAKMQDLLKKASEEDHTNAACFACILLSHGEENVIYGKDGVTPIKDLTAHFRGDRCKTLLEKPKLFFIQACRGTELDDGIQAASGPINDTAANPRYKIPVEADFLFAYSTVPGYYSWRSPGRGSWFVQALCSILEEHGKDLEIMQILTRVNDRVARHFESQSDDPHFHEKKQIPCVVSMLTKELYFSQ
#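 System: Procaspase-7 triple mutant (PC-7 D3A); measure: % activation from two-timepoint absorbance difference, scaled to controls; times: 1 h compound preincubation, 2 h substrate cleavage, 25 °C; also added: Ac-DEVD-pNA substrate, 400 µM as added; measured by: Epi-absorbance of released pNA at 405 nm, two timepoints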
# CHT inh = human CHT choline transport inhibition. B-score at 10 µM. CHT-expressing cells, membrane potential dye, choline response; hits give low values. hit rate 0.86% among 310,000. AID 488975. Q9GZV3;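 active = B-score over 3 SD under the library average, and starting fluorescence ratio not unusually high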;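 also: choline stimulus applied at its EC90 after an EC20 pre-addition; B-score computed on integrated fluorescence ratio after choline addition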
# proCasp3 act = activates human procaspase-3; P42574; recombinant procaspase-3 D3A, Ac-DEVD-pNA absorbance 405 nm; activation, % at 8.5 µM; hit rate 0.11% among 330,000; AID 463141;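 active = activation above the mean of all tested compounds plus 3 SD, cut at about 21% in these data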;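 also: 0% = DMSO alone and 100% = DMSO wells spiked with extra 5 µM PC-3 D3A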
# Target sequence (P42574 whole entry D9A/D28A/D175A): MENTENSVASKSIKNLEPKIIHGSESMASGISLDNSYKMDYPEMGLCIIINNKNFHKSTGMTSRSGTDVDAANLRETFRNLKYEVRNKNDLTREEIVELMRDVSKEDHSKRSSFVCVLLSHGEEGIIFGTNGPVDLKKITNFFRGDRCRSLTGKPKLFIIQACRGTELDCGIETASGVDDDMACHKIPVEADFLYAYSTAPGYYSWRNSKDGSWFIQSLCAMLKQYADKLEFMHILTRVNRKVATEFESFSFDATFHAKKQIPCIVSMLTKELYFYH
#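 assay system = Procaspase-3 D3A mutant | signal = absorbance at 405 nm, 0 and 120 min | times = 1 h preincubation plus 2 h reaction at 25 °C | repeats = single replicate | read-out = % activation between DMSO and enzyme-spiked controls | medium = Zinc-free HEPES saline buffer with Triton X-100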
# CHT block conf = confirmation of human choline transporter CHT inhibitors; shares compounds with CHT inh; CHT-expressing cells, choline membrane potential dye; LV-to-AA substituted CHT, HEK293 cells; CHT activity remaining % of control (hits give low values), % at 10 µM; hit rate 70% among 2,400; AID 493221;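 active = choline transporter activity left, mean of duplicates at 10 µM, below buffer-only control mean minus 3 SD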;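 also: depolarization triggered by choline at its EC90 following an EC20 pre-addition; 0% = hemicholinium-3 full block and 100% = buffer-only control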
# HEK293 MPD ctr = activity in parental HEK293 cells lacking CHT; AID 493222; shares compounds with CHT inh; hit rate 4% among 2,400; membrane potential dye, choline response; active = decrease or increase beyond buffer ±3SD; membrane potential ratio readout (active if shifted either direction beyond buffer ±3SD; no single direction) at 10 µM;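 also: parental cells lack the transporter so any hit is non-specific; ratio is peak minus trough fluorescence over baseline after EC90 choline challenge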
# * marks the source's active call; other numbers are inactive results; i = inactive; / = no result given.
SMILES,CHT PAM,proCasp7 act,CHT inh,proCasp3 act,CHT block conf,HEK293 MPD ctr
O=C(NN1C(=O)/C(=C/c2ccc(O)c([N+](=O)[O-])c2)SC1=S)c1ccccc1Cl,i,-38,-5.4*,-20,i,i
CCCC1=NN2C(=N)/C(=C\c3ccc(SCc4ccco4)o3)C(=O)N=C2S1,i,-10,-5.8*,5,69%*,i
CC[C@@]1(C(=O)OC)N[C@H](CN(C)S(=O)(=O)c2ccc(F)cc2)[C@@H]2C(=O)N(C)C(=O)[C@@H]21,/,6,/,9,/,/
CCCn1c(=O)c2c(nc3n2CCCN3CCc2ccc(OC)c(OC)c2)n(C)c1=O,i,2,-5.2*,4,70%*,i
Cc1ccc2c(c1)C1(C(=O)N2C)N2CC3(C)CN1CC(C)(C2)C3=O (stereo not given),i,-5,i,4,/,/
COc1ccc(CCN(C)C(=O)COc2cccc(-n3cnnn3)c2)cc1OC,/,-1,/,-5,/,/
Cc1ccccc1NC(=O)c1c(C)nc(SCC(=O)OCc2ccccc2)c(C#N)c1-c1ccc(F)cc1,i,3,i,8,/,/
CCN1CCN(CCCNC(=O)c2ccc(/C=C3/Sc4ccccc4N(Cc4ccccc4F)C3=O)cc2)CC1,i,-9,i,-2,/,/
CCOc1ccc(/C=C/C(=O)N(C)CC(=O)Nc2cccc(F)c2)cc1OCC,i,-1,i,-3,/,/
O=C(NNC1=C(C(=O)C(F)(F)F)CCC1)c1ccc(Cl)cc1,i,-8,-5.1*,1,40%*,i
CC1(C(=O)N2CCC(CC3CC(c4cccc(Br)c4)=NO3)(C(=O)NCC3CCCCC3)CC2)CC1 (stereo not given),i,2,i,-3,/,/
CC(Oc1ccc(Cl)cc1Cl)C(=O)NNC(=O)C(=O)N1CCCC1 (stereo not given),i,20,i,4,/,/
CC1CCN(c2nc3nonc3nc2Nc2ccc(F)cc2)CC1,i,-5,-5.4*,0,i,i
COc1cc(CCC(=O)OCC(=O)NCc2ccc(Cl)cc2)cc(OC)c1OC,i,-1,-6.5*,3,66%*,i
CCCOc1ccc(C(=O)NNC(=S)NC(=O)c2cccs2)cc1,i,-13,-9.4*,-5,i,i
CCOCCOC(=O)C(C)Oc1ccc(Oc2ncc(Cl)cc2Cl)cc1 (stereo not given),i,-1,i,6,/,/
O=C(O)c1ccccc1C(=O)NCCCn1ccnc1,i,12,i,7,/,/
Cc1ccc(-n2c(C)c(C)c3c(NCCCO)ncnc32)cc1,i,/,i,/,/,/
COC(=O)C(C)Sc1nc2c(c(=O)[nH]c(=O)n2C)n1CCCc1ccccc1 (stereo not given),i,0,-9.3*,1,21%*,i
CCCCCCCCCCCCN1[C@@H](CC(=O)O)c2cc(C(F)(F)F)ccc2S1(=O)=O,i,-1,-7.3*,-1,44%*,i
C=CCSc1nc(Oc2ccccc2)c2sccc2n1,i,-6,i,-1,/,/
Cc1c(NC(=O)CSc2nnc(C(C)Oc3ccc(Cl)cc3)n2-c2ccccc2)c(=O)n(-c2ccccc2)n1C (stereo not given),i,0,-10*,-8,22%*,i
CCCCn1c(-c2csc(CCC)c2)n[nH]c1=S,i,-26,-5.6*,-14,i,i
Cc1ccc(C(=O)OCC(=O)N2CCCC2)cc1,i,6,i,6,/,/
CCCn1c(SCC(=O)c2cc(C)n(-c3ccc4c(c3)OCO4)c2C)n[nH]c1=O,i,8,-5.5*,-10,i,i
SMILES,CHT PAM,proCasp7 act,CHT inh,proCasp3 act,CHT block conf,HEK293 MPD ctr
CCOC(=O)C1(CCCc2ccccc2)CCN(S(C)(=O)=O)CC1,i,-5,i,0,/,/
O=C1CC2(CCN(C(=O)c3ccc(Cl)cc3)CC2)Oc2ccccc21,i,1,i,-8,/,/
COc1cccc(/C=C2\SC(=S)N(NS(=O)(=O)c3ccccc3)C2=O)c1OC,i,5,-5.7*,-5,44%*,i
COc1ccc(C(=O)c2nccc3cc(OC)c(OC)cc23)cc1OC,/,-4,/,0,/,/
C(#Cc1ccccc1)C[N+]1(CC#Cc2ccccc2)CCCCC1,i,-2,i,-2,/,/
CC(C)=CCN1CCN(Cc2cn(C(C)C)c3ccccc23)CC1CCO (stereo not given),i,0,-5*,-1,40%*,i
OCc1ccccc1OCCCOc1cccc2cccnc12,i,-2,i,8,/,/
CCN1CCN(C(=O)CCc2nc3ccccc3n2-c2ccccc2)CC1,i,8,-6.1*,4,40%*,i
Nc1c(N(CCC2=CCCCC2)C(=O)CCCOc2ccccc2)c(=O)[nH]c(=O)n1Cc1ccccc1,i,11,i,8,/,/
O=C(C1CCCN1S(=O)(=O)c1cccc2nsnc12)N1CCCCC1 (stereo not given),i,-2,-9.8*,-5,i,i
C/C(=N\NS(=O)(=O)c1ccc(Cl)c([N+](=O)[O-])c1)c1cc2ccccc2o1,i,-6,-7.5*,5,71%*,i
CCc1ccc(C(=O)NCC2COc3ccccc3O2)o1 (stereo not given),i,-5,i,5,/,/
C[C@@H](NCCc1ccc(O)cc1)[C@@H](O)c1ccc(O)cc1,i,2,-5*,5,47%*,i
CCN(CC)C(=O)[C@H]1C[C@H](CC(=O)NCc2ccc(OC)c(OC)c2)C(=O)N2CCc3c([nH]c4cc(-c5ccco5)ccc34)[C@]12C,/,2,/,-7,/,/
CCC1(c2ccccc2)ON(c2c(Br)cccc2Br)C1=O (stereo not given),/,-5,/,2,/,/
CC1CCCCC1NC(=O)c1ccc(S(=O)(=O)N2CCCC2)cc1 (stereo not given),i,-3,-5.4*,8,7.2%*,i
COCC(=O)NC1CCN(S(=O)(=O)c2ccc(C(=O)O)cc2)CC1,i,10,i,-1,/,/
O=C(Nc1ccccc1)c1nc[nH]c1C(=O)NCCN(CCNC(=O)c1[nH]cnc1C(=O)Nc1ccccc1)CCNC(=O)c1[nH]cnc1C(=O)Nc1ccccc1,/,12,/,0,/,/
CC(Oc1cccc2ccccc12)C(=O)N/N=C/c1cccnc1 (stereo not given),i,3,i,2,/,/
OC(CNCC#Cc1ccccc1)c1ccccc1 (stereo not given),i,6,-6.8*,-5,52%*,i
COC(CN(C)S(=O)(=O)c1cc2c3c(c1)CCC(=O)N3CCC2)OC,i,-2,i,5,/,/
CNc1nc(-c2ccc3c(c2)CCN3C(=O)c2cccc(F)c2)cs1,i,-13,-5.2*,8,i,i
Cc1cc(C(=O)OCC(=O)Nc2c(Cl)cccc2Cl)c(C)o1,/,9,/,-5,/,/
